Measured values reported in ChEMBL document CHEMBL1145462, “In vivo pharmacodynamic activity of the glycopeptide dalbavancin” (Antimicrob Agents Chemother, 2007).
Converted amounts (≈) assume the structure as drawn.

Tests used:
[1] = system: Streptococcus pneumoniae; assay: AUC/MIC ratio of Streptococcus pneumoniae 1199 infected neutropenic mouse thigh infection model at 0.99 mg/kg, ip administered every 72 hrs by 2-log killing experiment; type: functional; conditions: route intraperitoneal
[2] = system: Staphylococcus aureus; assay: AUC/MBC ratio of methicillin-resistant Staphylococcus aureus infected neutropenic mouse thigh infection model at 45.3 mg/kg, ip administered every 24 hrs by 1-log killing experiment; type: functional; conditions: route intraperitoneal
[3] = system: Staphylococcus aureus; assay: AUC/MIC ratio of methicillin-resistant Staphylococcus aureus infected neutropenic mouse thigh infection model at 37.7 mg/kg, ip administered every 24 hrs by static effect experiment; type: functional; conditions: route intraperitoneal
[4] = system: Staphylococcus aureus; assay: AUC/MBC ratio of methicillin-resistant Staphylococcus aureus infected neutropenic mouse thigh infection model at 43 mg/kg, ip administered every 72 hrs by static effect experiment; type: functional; conditions: route intraperitoneal
[5] = system: Staphylococcus aureus; assay: AUC/MBC ratio of methicillin-resistant Staphylococcus aureus infected neutropenic mouse thigh infection model at 62 mg/kg, ip administered every 72 hrs by 1-log killing experiment; type: functional; conditions: route intraperitoneal
[6] = system: Streptococcus pneumoniae; assay: Bactericidal activity against penicillin-susceptible Streptococcus pneumoniae ATCC 10813 infected neutropenic Swiss ICR mouse thigh infection model assessed as drug level causing 1-log reduction of bacterial count at 2.3 mg/kg, ip dosed every 12 hrs; type: functional; conditions: route intraperitoneal
In short: (§1)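 Neutropenic mice (cyclophosphamide ip 150 mg/kg day −4, 100 mg/kg day −1, then every 48 h) received 0.1 ml log-phase inoculum per thigh under halothane. Intraperitoneal dalbavancin started 2 h later and was given for 6 days at q12h, q24h, q36h or q72h, two mice per regimen. Thigh CFU were counted at 144 h. Endpoint doses relative to start-of-therapy counts came from Hill-model nonlinear regression and are expressed per 24 h.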

[7] = system: Streptococcus pneumoniae; assay: Bactericidal activity in ip dosed penicillin-susceptible Streptococcus pneumoniae ATCC 10813 infected neutropenic mouse thigh infection model assessed as reduction of colony count after 48 hrs by time kill study; type: functional, Thigh muscle
In short: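 Neutropenic mice with thigh infection treated 2 h post-inoculation with single ip doses of 0.625, 1.25, 2.5, 5 or 10 mg/kg. Two mice per time point, sampled 0.5–96 h, with untreated controls. Thighs processed for CFU, reported as mean ± standard deviation log10 CFU/thigh.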

[8] = system: Streptococcus pneumoniae; assay: Bactericidal activity against penicillin-susceptible Streptococcus pneumoniae ATCC 10813 infected neutropenic Swiss ICR mouse thigh infection model assessed as drug level causing 2-log reduction of bacterial count at 1.26 mg/kg, ip dosed every 36 hrs; type: functional; conditions: route intraperitoneal; in short: as §1
[9] = system: Staphylococcus aureus; assay: AUC/MBC ratio of Staphylococcus aureus Smith infected neutropenic mouse thigh infection model at 73.5 mg/kg, ip administered every 24 hrs by 2-log killing experiment; type: functional; conditions: route intraperitoneal
[10] = system: Staphylococcus aureus; assay: AUC/MBC ratio of methicillin-resistant Staphylococcus aureus infected neutropenic mouse thigh infection model at 37.7 mg/kg, ip administered every 24 hrs by static effect experiment; type: functional; conditions: route intraperitoneal
[11] = system: Staphylococcus aureus; assay: AUC/MIC ratio of methicillin-resistant Staphylococcus aureus infected neutropenic mouse thigh infection model at 53.5 mg/kg, ip administered every 24 hrs by 2-log killing experiment; type: functional; conditions: route intraperitoneal
[12] = system: Staphylococcus aureus; assay: AUC/MBC ratio of Staphylococcus aureus ATCC 25923 infected neutropenic mouse thigh infection model at 160 mg/kg, ip administered every 72 hrs by static effect experiment; type: functional; conditions: route intraperitoneal
[13] = system: Streptococcus pneumoniae; assay: AUC/MIC ratio of Streptococcus pneumoniae 1325 infected neutropenic mouse thigh infection model at 1.6 mg/kg, ip administered every 24 hrs by 1-log killing experiment; type: functional; conditions: route intraperitoneal
[14] = system: Streptococcus pneumoniae; assay: AUC/MIC ratio of Streptococcus pneumoniae 1199 infected neutropenic mouse thigh infection model at 0.57 mg/kg, ip administered every 24 hrs by 2-log killing experiment; type: functional; conditions: route intraperitoneal
[15] = system: Streptococcus pneumoniae; assay: AUC/MIC ratio of Streptococcus pneumoniae 1293 infected neutropenic mouse thigh infection model at 1.01 mg/kg, ip administered every 72 hrs by static effect experiment; type: functional; conditions: route intraperitoneal
[16] = system: Staphylococcus aureus; assay: Bactericidal activity in ip dosed […] Staphylococcus aureus ATCC 29213 infected neutropenic mouse thigh infection model assessed as reduction of colony count after 96 hrs by time kill study; type: functional, Thigh muscle
In short: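 Neutropenic mice (cyclophosphamide ip 150 mg/kg day −4, 100 mg/kg day −1, then every 48 h) infected in thigh with 0.1 ml log-phase inoculum (10^6.6–10^7.6 CFU/ml) under halothane. Single ip doses of 5, 10, 20, 40, or 80 mg/kg were given 2 h later. Two mice sampled at 0.5–96 h. Thighs processed for CFU, reported as mean ± SD log10 CFU/thigh.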

[17] = system: Streptococcus pneumoniae; assay: AUC/MIC ratio of Streptococcus pneumoniae 1199 infected neutropenic mouse thigh infection model at 0.72 mg/kg, ip administered every 72 hrs by static effect experiment; type: functional; conditions: route intraperitoneal
[18] = system: Staphylococcus aureus; assay: AUC/MIC ratio of Staphylococcus aureus ATCC 25923 infected neutropenic mouse thigh infection model at 51.2 mg/kg, ip administered every 24 hrs by 1-log killing experiment; type: functional; conditions: route intraperitoneal
[19] = Half life in bacterial pathogen-infected neutropenic Swiss ICR mouse thigh infection model at 20 mg/kg, ip; type: ADME, organism-based; parameters: dose 20 mg/kg, route intraperitoneal; conditions: in vivo
In short: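 Thigh-infected neutropenic mice received single intraperitoneal doses (2.5, 5, 10, 20, 40, 80 mg/kg; 0.2 ml/dose). Blood was drawn by retroorbital aspiration from groups of three mice at 0.5, 1, 2, 4, 6, 24, 48, 72 and 96 h. Plasma levels were measured by microbiologic assay with Bacillus subtilis (detection limit 0.10 mg/liter). Noncompartmental analysis was used: half-life by linear least-squares regression, AUC by trapezoidal rule.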

[20] = system: Staphylococcus aureus; assay: Antibacterial activity against Staphylococcus aureus 33591 by microdilution method; type: functional
In short: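 MICs in duplicate on at least two occasions by standard CLSI broth microdilution; S. aureus grown and quantified in Mueller-Hinton broth/agar.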

[21] = system: Streptococcus pneumoniae; assay: Bactericidal activity in Streptococcus pneumoniae ATCC 10813 infected neutropenic mouse thigh infection model assessed as drug level causing 1-log reduction of bacterial count at 4.13 mg/kg/6days; type: functional
[22] = system: Streptococcus pneumoniae; assay: AUC/MIC ratio of Streptococcus pneumoniae 1325 infected neutropenic mouse thigh infection model at 1.46 mg/kg, ip administered every 24 hrs by static effect experiment; type: functional; conditions: route intraperitoneal
[23] = system: Streptococcus pneumoniae; assay: AUC/MIC ratio of Streptococcus pneumoniae 1396 infected neutropenic mouse thigh infection model at 0.61 mg/kg, ip administered every 72 hrs by 1-log killing experiment; type: functional; conditions: route intraperitoneal
[24] = system: Streptococcus pneumoniae; assay: AUC/MIC ratio of Streptococcus pneumoniae 1293 infected neutropenic mouse thigh infection model at 0.55 mg/kg, ip administered every 24 hrs by 1-log killing experiment; type: functional; conditions: route intraperitoneal
[25] = system: Staphylococcus aureus; assay: AUC/MIC ratio of methicillin-resistant Staphylococcus aureus infected neutropenic mouse thigh infection model at 85 mg/kg, ip administered every 72 hrs by 2-log killing experiment; type: functional; conditions: route intraperitoneal
[26] = system: Staphylococcus aureus; assay: AUC/MBC ratio of Staphylococcus aureus 307109 infected neutropenic mouse thigh infection model at 31 mg/kg, ip administered every 72 hrs by static effect experiment; type: functional; conditions: route intraperitoneal
[27] = system: Staphylococcus aureus; assay: Antibacterial activity against methicillin-resistant Staphylococcus aureus in presence of 95% mouse serum; type: functional
In short: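 MIC determined in broth, heat-treated (100°C, 30 min) 95% mouse serum, and 95% mouse serum ultrafiltrate, using arithmetic dilutions of 0.02 mg/liter per tube. Protein binding estimated as (MIC in 95% serum − MIC in ultrafiltrate)/MIC in 95% serum.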

## CN[C@H]1C(=O)N[C@@H]2Cc3ccc(cc3)Oc3cc4cc(c3O[C@@H]3O[C@H](C(=O)O)[C@@H](O)[C@H](O)[C@H]3NC(=O)CCCCCCCCC(C)C)Oc3ccc(cc3Cl)[C@@H](O)[C@@H]3NC(=O)[C@H](NC(=O)[C@@H]4NC(=O)[C@@H](NC2=O)c2cc(cc(O)c2Cl)Oc2cc1ccc2O)c1ccc(O)c(c1)-c1c(O[C@H]2O[C@H](CO)[C@@H](O)[C@H](O)[C@@H]2O)cc(O)cc1[C@@H](C(=O)NCCCN(C)C)NC3=O [DALBAVANCIN]
[1]
  RatioAUC/MIC: 35.3
[2]
  Ratio: 109
[3]
  RatioAUC/MIC: 374
[4]
  Ratio: 35.3
[5]
  Ratio: 48.8
[6]
  Activity: 2.8
[7]
  Activity: 4
[8]
  Activity: 1.81
[9]
  Ratio: 173
[10]
  Ratio: 93
[11]
  RatioAUC/MIC: 519
[12]
  Ratio: 66
[13]
  RatioAUC/MIC: 31.8
[14]
  RatioAUC/MIC: 22.7
[15]
  RatioAUC/MIC: 14.1
[16]
  Activity: 4
[17]
  RatioAUC/MIC: 10.3
[18]
  RatioAUC/MIC: 250
[19]
  half-life: 7.6 h
[20]
  MBC: 0.25 µg/mL (≈ 0.138 µM)
  MIC: 0.12 µg/mL (≈ 0.0661 µM)
[21]
  Activity: 4.38
[22]
  RatioAUC/MIC: 29
[23]
  RatioAUC/MIC: 4.3
[24]
  RatioAUC/MIC: 21.7
[25]
  RatioAUC/MIC: 292
[26]
  Ratio: 11.3
[27]
  MIC: 32 µg/mL
